FLuc stim CS: affects firefly luciferase, flagging false hits in luciferase stimulation screens; AID 1027; ATPlite luciferase biochemical, luminescence, 10 min; 0 = ATP-free wells, 1 = DMSO control; 200,000 tested, under 10 active; P08659; activation factor at 10 µM;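 active = luciferase activation factor, scaled between plate controls, of at least 2 with compound at 10 µM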
Target sequence (P08659 whole entry, looked up): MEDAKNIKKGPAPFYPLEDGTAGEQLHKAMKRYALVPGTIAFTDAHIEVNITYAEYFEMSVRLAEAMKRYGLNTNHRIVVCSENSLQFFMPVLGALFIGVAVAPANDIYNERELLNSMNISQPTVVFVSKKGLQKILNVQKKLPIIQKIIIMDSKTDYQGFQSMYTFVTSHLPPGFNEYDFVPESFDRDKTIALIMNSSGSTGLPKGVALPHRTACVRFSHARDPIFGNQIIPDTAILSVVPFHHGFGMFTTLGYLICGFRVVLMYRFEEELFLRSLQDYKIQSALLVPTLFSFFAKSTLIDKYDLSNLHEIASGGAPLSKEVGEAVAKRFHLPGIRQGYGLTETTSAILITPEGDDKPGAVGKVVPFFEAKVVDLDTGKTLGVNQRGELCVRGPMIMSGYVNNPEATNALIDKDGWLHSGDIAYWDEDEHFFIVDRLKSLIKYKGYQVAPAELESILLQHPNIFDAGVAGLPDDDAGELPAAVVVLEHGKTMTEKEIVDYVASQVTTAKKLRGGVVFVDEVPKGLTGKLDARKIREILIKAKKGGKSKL
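Assay system: Luciferase/luciferin detection reagent, cell-free biochemical luciferase assay / Also added: ATP substrate / Schedule: 10 min at ambient temperature / Measured by: luminescence measurement of luciferase light output / Benchmarks: low control with PBS replacing ATP, high control enzyme plus ATP without compound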
FLuc inh counter: inhibits firefly luciferase, flagging false hits in luciferase inhibition screens; hit rate 1.5% among 200,000; ATPLite firefly luciferase biochemical luminescence, 10 min; AID 1006; inhibition, % at 10 µM;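 active = inhibition above about 50% when tested at 10 µM, limit read from the data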
MIN6 prolif: inducers of beta-cell replication in MIN6 cells | MIN6 cells proliferation, ATPlite luminescence, 48 h; cells starved in 0.2% serum; 100% = growth in 10% serum | proliferation, % at 10 µM | hit rate 0.29% among 330,000 | AID 2380;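 active = compounds whose signal lies at least 3.5 SD above the mean of all wells on their plate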
C8 TRAIL sens: sensitizes caspase-8 expressing cells to TRAIL; NB7+C8 cells + TRAIL, ATPlite viability luminescence; inhibition (viability loss, TRAIL sensitization), % at 10 µM; hit rate 1% among 360,000;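 active = compounds causing at least 50% loss of cell viability in the single-dose screen, relative to plate controls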
PPC-1+TRAIL kill: PPC-1 cancer cell killing with TRAIL present; PPC-1 cells + TRAIL, ATPLite viability luminescence; cell killing (% activity), % at 4 µM or 5 µM; hit rate 0.41% among 220,000; AID 1443;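 active = cell killing above 50% in the first pass at 4 µM, then a duplicate retest at 5 µM averaging 50% or more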
iPSC survival up: hiPSC single-cell survival enhancement. ATPlite luminescence; 100% = ROCK inhibitor wells, 0% = DMSO. survival enhancement, % at 20 µM. hit rate 0.044% among 360,000. AID 602274; in the data active = survival enhancement above about 18%;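 note: cells exposed to compounds for 16 hours before the ATP read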
Hits are given with their value; – = inactive; · = no result given. Sampled rows, rich in hits. Any-hit rate of the full collection: about 1.8%.

SMILES	FLuc stim CS	FLuc inh counter	MIN6 prolif	C8 TRAIL sens	PPC-1+TRAIL kill	iPSC survival up
COc1cc(OC)cc(C(=O)Nc2ccc3c(c2)OCCO3)c1	·	·	–	51	·	–
CSc1ccccc1-c1nnc(-c2ccc(Cl)cc2Cl)o1	–	59.5	–	–	–	–
C=CCNC(=O)c1cc(-c2ccc3c(c2)OCO3)on1	·	·	–	51.3	·	–
O=C(Nc1nncs1)c1cc(S(=O)(=O)N2CCOCC2)ccc1Cl	·	·	–	–	·	–
CCOC(=O)Nc1nnc(CCc2ccccc2)s1	–	–	–	–	–	–
O=C(Cc1cccc(NC(=O)C2CCCN(C(=O)CCc3ccccc3)C2)c1)Nc1cccc(C(=O)N2CCCCC2)c1 (centres undefined)	·	·	·	–	·	–
CCc1cc2c(COC(=O)CCNS(=O)(=O)c3cccc(C(F)(F)F)c3)cc(=O)oc2cc1O	·	·	–	53.9	·	–
CC(C)Cn1c([N+](=O)[O-])nc2c1c(=O)[nH]c(=O)n2C	·	·	–	–	–	–
CN(c1ccccc1)c1nc(N)c([N+](=O)[O-])c(Nc2ccccc2)n1	·	·	–	–	·	–
CSc1nnc(NC(=O)c2ccc3c(c2)OCO3)s1	·	·	–	74	·	–
COc1ccc(Cl)cc1C(=O)O/N=C(\N)c1ccc(Cl)cc1	–	–	–	–	–	–
COc1ccc(C(=O)N2CCC2(C)C(=O)NC(C)C)cc1OC (centres undefined)	·	·	·	–	·	–
CC(C)(C)c1ccc(CC(=O)N2CCC2(C)C(=O)NS(=O)(=O)c2ccc(Cl)cc2)cc1 (centres undefined)	·	·	·	–	·	–
Cc1nn(-c2ccccc2)c(/N=C/c2ccc(O)cc2)c1-c1ccccc1	–	–	–	53	–	–
N/C(=N\OC(=O)c1ccco1)c1ccc(Br)cc1	–	–	–	–	–	–
CCCN1C/C(=C/c2ccc3c(c2)OCO3)C(=O)/C(=C/c2ccc3c(c2)OCO3)C1	–	–	–	–	–	–
CCOC(=O)/C=C/C(=O)N1CCc2ccccc21	–	–	–	–	–	–
CC1CCN(C(=O)c2[nH]cnc2C(=O)NCC(=O)OC(C)(C)C)CC1	·	·	–	–	·	26.4
O=C(c1ccc(-c2ccc(Cl)cc2Cl)o1)N1CCOCC1	–	51	–	–	–	–
Cc1nn(-c2ccccc2)c(C)c1-c1ccccc1O	·	·	–	–	·	–
CS(=O)(=O)c1ccc(C(=O)OCC(=O)N2CCN(CCC3CCCCC3)CC2)cc1[N+](=O)[O-]	·	·	·	89	·	–
CCOc1cc(C#N)ccc1OCC(=O)N1CCN(C(=O)c2cccs2)CC1	·	·	–	–	·	–
COc1ccc(C2C(C(=O)N3CCN(c4ccccc4)CC3)c3ccccc3C(=O)N2C)cc1 (centres undefined)	–	–	–	59.0	–	–
COc1cccc(NC(=O)Nc2nc(-c3ccc(OC)c(OC)c3)cs2)c1	·	·	–	97	·	–
C=CCNc1nc(-c2cc3ccccc3o2)cs1	–	76	·	–	–	–
SMILES	FLuc stim CS	FLuc inh counter	MIN6 prolif	C8 TRAIL sens	PPC-1+TRAIL kill	iPSC survival up
CCC(CO)NCc1ccc(OCC(=O)Nc2cccc(C(F)(F)F)c2)c(OC)c1 (centres undefined)	–	–	–	–	52	–
COc1cc(S(=O)(=O)N2CCN(c3ccccc3)CC2)ccc1Cl	–	–	–	–	–	–
CC(=O)OCCNc1cc(N2CCN(C)CC2)c2noc3c2c1C(=O)c1ccccc1-3	–	–	·	–	–	–
COC(=O)c1ccccc1NC1=C/C(=N\S(=O)(=O)c2cccs2)c2ccccc2C1=O	–	–	–	80.4	–	–
Cc1ccc(S(=O)(=O)N2CCC(C(=O)NCC3CC3)CC2)cc1	·	·	–	–	·	–
NC(COCc1ccccc1)c1csc(Nc2ccc(C(=O)c3ccccc3)cc2)n1 (centres undefined)	·	·	·	–	·	–
COc1ccc(C(=O)/C=C/Nc2cc(C)ccn2)cc1	·	·	–	61	–	–
CC(C)c1ccc(-c2cc(C(=O)N3N=C(C(F)F)CC3(O)C(F)F)c3ccccc3n2)cc1 (centres undefined)	–	65	–	–	–	–
COc1ccc(NC(=O)Nc2nc(C(N)Cc3ccc(C(F)(F)F)cc3)cs2)cc1 (centres undefined)	·	·	·	–	·	–
Cc1ccc(C(=O)c2cc3ccccc3o2)cc1C	–	–	–	–	–	–
O=C(/C=C/c1ccc(Cl)cc1Cl)Nc1cccc(S(=O)(=O)NC2=NCCCCC2)c1	–	55	–	–	–	–
Cc1cc(O)c(C(=O)/C=C/c2ccccc2)c(=O)o1	·	·	–	–	·	–
C=CCNC(=S)N/N=C/c1ccc(C(F)(F)F)cc1	–	51.7	–	51.0	–	–
CCC(=O)N1CCCC(C)(C(=O)Nc2ccc(OC(F)F)cc2)C1 (centres undefined)	·	·	·	–	·	–
N#Cc1ccccc1OCC(=O)Nc1ccc2c(c1)OCO2	·	·	·	–	·	–
O=C1CC(c2ccccc2)Sc2nc3ccccc3n21 (centres undefined)	–	–	–	–	–	–
CC1CC(C)CN(C(=O)c2ccc(S(=O)(=O)N3CCCCC3)cc2)C1 (centres undefined)	·	·	–	–	·	–
Cc1ccc(C(=O)Oc2oc(-c3ccccc3)nc2C=Nc2ccc(N(C)C)cc2)cc1	–	–	–	–	56	–
CCN(CC(=O)Nc1c(F)cccc1F)C(=O)c1ccc(=O)n(C)n1	·	·	·	–	·	–
CCCCc1ccc(-c2nn[nH]n2)nc1	·	·	·	–	·	–
O=C(Nc1ccc(Cl)c(Cl)c1)c1ccccc1	·	·	–	–	·	–
CCN1CCc2c(sc(NC(=O)c3ccc(S(=O)(=O)N(C)c4ccccc4)cc3)c2C(=O)NC)C1	·	·	–	55.0	·	–
COc1ccccc1OCCN(C#N)c1nc(N(C)C)nc(N(C)C)n1	–	–	–	–	–	–
O=C(O)c1cccc2c1C(=O)c1ccc(-c3ccc(OC(F)(F)F)cc3)cc1S2(=O)=O	·	·	–	–	·	–
O=C(OCCO)c1c(C2=CCCCC2)oc2c1C(OCCO)CCC2 (centres undefined)	·	·	·	–	·	–
SMILES	FLuc stim CS	FLuc inh counter	MIN6 prolif	C8 TRAIL sens	PPC-1+TRAIL kill	iPSC survival up
O=C(/C=C/c1ccccc1[N+](=O)[O-])Nc1ccccc1	–	50	–	–	–	–
COc1ccc2oc(C)c(C(=O)c3ccc([N+](=O)[O-])cc3)c2c1	–	–	–	–	–	–
Clc1ccc(-n2nnc(-c3ncc[nH]3)n2)cc1Cl	·	·	–	–	·	–
CCc1ccc2oc(-c3ccc(OC)cc3)cc(=Nc3cccc(C(=O)O)c3)c2c1	–	51	–	–	–	–
COc1ccc2c(c1)CCC/C2=N/OC(=O)c1ccccc1OC	–	–	–	–	–	–
NC(=O)Cc1ccc(OCc2nn[nH]n2)cc1	·	·	·	–	·	–
Cc1ccc(C(OCC(C)(C)C[N+](C)(C)C)c2ccccc2)cc1 (centres undefined)	–	–	–	–	·	–
CCOc1ccc(C(=O)C(CCC(CN(C)C)C(=O)c2ccc(OCC)cc2)CN(C)C)cc1 (centres undefined)	–	–	·	–	–	–
CCOc1ccc(N2C(=O)C3C4C=CC([C@H]5CC45)[C@@H]3C2=O)cc1 (some centres undefined)	·	·	–	–	·	–
COC(=O)c1ccccc1NC1=C/C(=N\S(=O)(=O)c2ccc(C(=O)O)cc2)c2ccccc2C1=O	·	·	–	69.0	·	–
COc1ccc2nc(NC(=S)NC(=O)c3ccco3)sc2c1	–	76	–	72	–	–

High-throughput results as filed in PubChem BioAssay.
